TDP2 inh: TDP2 (human) inhibition, absorbance primary screen. inhibition, % at 12.8 µM. recombinant TDP2, T5PNP hydrolysis, p-nitrophenol absorbance 415 nm. actives 0.34% (n = 370,000);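 active = inhibition above the mean of all tested compounds plus 3 SD, set per campaign, cut at about 25% in these data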
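Evaluation: % inhibition relative to enzyme-containing and enzyme-free wells. Material: recombinant human TDP2. Benchmarks: enzyme-free and DMSO wells. Timing: enzyme reaction with compound for 2 h at 37 °C. Compound dosing: 12.8 µM only. Measured by: p-Nitrophenol epi absorbance. Reagent: T5PNP substrate at 5 mM, a TopII-DNA adduct mimic. Replication: single well per compound.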
MBD2 DNA inh: MBD2-methylated oligo binding inhibition | TR-FRET, MBD2 binding to methylated oligonucleotide | inhibition, % at 4.4 µM | actives 0.31% (n = 370,000) | AID 686964; in the data active = inhibition above about 13%
LEDGF integ inh: blocks HIV-1 LEDGF/p75-dependent DNA integration. TR-FRET IN-LEDGF/p75 DNA integration, Eu/Cy5. inhibition, % at 3.7 µM. actives 0.64% (n = 370,000);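 active = inhibition above the screen-wide mean plus 3 SD, cut at about 13% in these data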;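 note: signal is the Cy5 over europium emission ratio at 671 and 618 nm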
UHRF1 binding: blocks human UHRF1 binding to methylated DNA. inhibition, % at 4.4 µM. Q96T88. UHRF1 binding to methylated oligo, TR-FRET. actives 0.75% (n = 370,000); in the data active = inhibition above about 21%;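 note: UHRF1 SRA domain binding a hemimethylated CpG hairpin DNA probe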
IN multimer up: counter-screen for LEDGF/p75 integration inhibitors: HIV-1 integrase multimerization activators; TR-FRET HIV-1 integrase multimerization, biochemical; actives 17% (n = 2,000); shares compounds with LEDGF integ inh; activation, % at 7.7 µM; AID 1053131; in the data active = activation above about 8.9%
TR-FRET interf: optically interferes with TR-FRET readout in LEDGF counter-screen | inhibition, % at 7.7 µM | 2,000 tested, under 10 active | shares compounds with LEDGF integ inh | TR-FRET optical interference counterscreen, HIV-1 IN multimerization;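 active = inhibition above the mean over all tested compounds plus 3 SD, which no compound reached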
LEDGF integ conf: confirmation of HIV-1 LEDGF/p75-dependent integration inhibitors. TR-FRET LEDGF/p75-dependent HIV-1 integration, biochemical. shares compounds with LEDGF integ inh. inhibition, % at 3.7 µM. actives 36% (n = 2,000); in the data active = inhibition above about 14%
Hits are given with their value; i = inactive; nt = no result given. Shown are actives, neighbours in structure and some others; about 1.6% of the full set was active somewhere.

SMILES	TDP2 inh	MBD2 DNA inh	LEDGF integ inh	UHRF1 binding	IN multimer up	TR-FRET interf	LEDGF integ conf
CC(C)(C)c1ccc(S(=O)(=O)/N=C2\C=C(NS(=O)(=O)c3ccccc3)C(=O)c3ccccc32)cc1	i	i	16	i	i	i	i
O=C(Nc1ccc([N+](=O)[O-])cc1)c1ccccc1	i	i	i	i	nt	nt	nt
COc1ccc(C(=O)C2CCN(C(=O)c3ccc(OC)cc3)CC2)cc1	i	i	i	i	nt	nt	nt
CCN(CC)c1ccc(N=Cc2ccc(N(CC)CC)cc2O)cc1	i	i	15	i	i	i	i
CC1CCN(C(=O)c2[nH]cnc2C(=O)N(C)CCO)CC1	i	i	i	i	nt	nt	nt
O=C(CC1CC2CCC1C2)Nc1nc(-c2ccccn2)cs1 (configuration not stated)	i	i	16	i	i	i	i
Cc1cc(C(=O)COc2cccnc2[N+](=O)[O-])c(C)n1Cc1cccs1	i	i	14	i	i	i	i
C=CCn1cnc2c(NCc3ccccc3)ncnc21	i	i	89	i	i	i	i
Cc1ccc(CNC(=O)C2CC(=O)N(C3CCCC3)C2)cc1 (configuration not stated)	i	i	i	i	nt	nt	nt
O=C(CCN1C(=O)/C(=C/c2ccco2)SC1=S)Nc1ccc(C(=O)O)c(O)c1	i	21	54	62	12	i	40
COc1ccc(C(=O)N(CN2CCCC2=O)c2ccc(C)cc2)cc1	i	i	i	i	nt	nt	nt
COc1cc(-c2cc(=O)c3c(O)c(OC)c(OC)c(O)c3o2)ccc1O	i	i	25	i	27	i	22
COc1ccc(OC)c(CNC(=O)CCNC(=O)Cn2ccc3ccccc3c2=O)c1	i	i	47	i	i	i	i
CC(C)C[C@H]1COc2cccc(F)c2S(=O)(=O)N1Cc1cn(Cc2ccc(F)cc2)nn1	i	i	i	i	nt	nt	nt
CC(=O)c1ccc(OC2(C)CCN(Cc3ccc4c(c3)OCCO4)C2)cc1 (configuration not stated)	i	i	15	i	i	i	i
O=c1cc(-c2ccccc2Cl)oc2cccc(O)c12	i	i	i	i	nt	nt	nt
CCCCNC(=O)C[C@H]1C(=O)N(CCCOC)C2=CCCCC[C@]21C(=O)OC	i	i	i	i	nt	nt	nt
O=C1/C(=C/c2ccco2)SC(=S)N1CC1CCCO1 (configuration not stated)	i	i	16	29	i	i	15
Cc1cc(=O)[nH]c(-n2[nH]c(C)cc2=O)n1	i	i	i	i	nt	nt	nt
CCC(=O)Nc1ncc2c(n1)CC(c1ccco1)CC2=O (configuration not stated)	i	i	18.1	i	i	i	i
CC1OC(Oc2c(-c3cc(O)c(O)c(O)c3)oc3cc(O)cc(O)c3c2=O)C(O)C(O)C1O (configuration not stated)	i	i	39	i	41	i	53
O=C(Nc1ccc2ccccc2c1)NC1CCCCN(Cc2ccc(Cl)cc2)C1=O (configuration not stated)	i	i	i	i	nt	nt	nt
CN(C(=O)c1ccc(C#N)cc1)c1nnc(-c2ccccn2)s1	i	i	i	i	nt	nt	nt
CC1=CN2C(=N)/C(=C/c3ccc([N+](=O)[O-])o3)C(=O)N=C2S1	i	i	17.5	i	i	i	16.9
O=CN/C=C/c1cc(O)ccc1O	i	i	24	i	18	i	i
Cc1cc(Br)cn2c(Cc3ccccc3C(F)(F)F)c(-c3ccc(F)cc3)nc12	i	i	i	i	nt	nt	nt

Screens from PubChem BioAssay.
